{
  "source": "paper PMC2745822",
  "about": "(The Journal of pharmacology and experimental therapeutics, 2008)",
  "key": {"rat M4 mAChR": {"molecular_target": "T1, rat M4 mAChR (Rattus norvegicus, UniProt P08485)", "T1 sequence (P08485 1-478)": "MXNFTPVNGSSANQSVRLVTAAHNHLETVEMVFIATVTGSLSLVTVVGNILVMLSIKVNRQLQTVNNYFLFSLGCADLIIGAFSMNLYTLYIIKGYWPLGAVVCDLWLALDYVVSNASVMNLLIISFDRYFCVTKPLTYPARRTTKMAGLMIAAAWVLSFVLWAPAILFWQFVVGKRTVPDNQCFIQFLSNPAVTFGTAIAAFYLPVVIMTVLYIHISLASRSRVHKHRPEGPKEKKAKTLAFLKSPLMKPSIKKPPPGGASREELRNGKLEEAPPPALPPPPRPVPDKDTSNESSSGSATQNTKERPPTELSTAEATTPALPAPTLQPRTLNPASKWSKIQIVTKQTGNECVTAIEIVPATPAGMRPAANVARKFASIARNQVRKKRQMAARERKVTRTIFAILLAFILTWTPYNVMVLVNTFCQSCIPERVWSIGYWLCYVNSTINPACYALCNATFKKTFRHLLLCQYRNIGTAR", "assay_type": "cell-based", "conditions": "for EC50: potentiation of an EC20 concentration of ACh"}, "rM4 receptor": {"molecular_target": "T2, rM4 receptor (Rattus norvegicus, UniProt P08485)", "T2 sequence (P08485 1-478)": "T1 sequence (P08485 1-478)", "assay": "[3H]NMS equilibrium radioligand binding, membranes from rM4-expressing CHO cells"}, "M1 mAChR": {"molecular_target": "T3, M1 mAChR (Rattus norvegicus, UniProt P08482)", "T3 sequence (P08482 1-460)": "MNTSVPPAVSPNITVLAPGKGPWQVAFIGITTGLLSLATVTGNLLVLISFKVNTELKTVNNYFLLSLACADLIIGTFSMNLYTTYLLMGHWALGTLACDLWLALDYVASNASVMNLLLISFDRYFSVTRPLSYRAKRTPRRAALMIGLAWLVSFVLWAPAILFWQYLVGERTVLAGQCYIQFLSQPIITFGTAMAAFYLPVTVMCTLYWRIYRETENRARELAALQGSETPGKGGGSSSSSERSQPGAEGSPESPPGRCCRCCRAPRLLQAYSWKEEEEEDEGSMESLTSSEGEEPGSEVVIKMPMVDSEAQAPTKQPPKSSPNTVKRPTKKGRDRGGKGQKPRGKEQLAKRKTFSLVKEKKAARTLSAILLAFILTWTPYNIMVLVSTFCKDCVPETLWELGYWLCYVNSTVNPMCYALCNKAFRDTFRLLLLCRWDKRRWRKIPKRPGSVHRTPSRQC", "assay": "Calcium mobilization selectivity assay, CHO K1 cells expressing M1", "assay_type": "cell-based", "conditions": "30 µM compound", "summary_of_the_method": "(§1)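 CHO K1 cells stably expressing rat M1 or human M3 or M5, coupled through endogenous Gq. Seeded 50,000 cells/well and held overnight in antibiotic-free medium at 37°C/5% CO2. Loaded with 2 µM Fluo-4 AM for 45 min at 37°C in HBSS/20 mM HEPES/2.5 mM probenecid, pH 7.4. […] Three independent experiments.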"}, "M3 mAChR": {"molecular_target": "M3 mAChR (Homo sapiens, UniProt P20309)", "sequence (P20309 whole entry)": "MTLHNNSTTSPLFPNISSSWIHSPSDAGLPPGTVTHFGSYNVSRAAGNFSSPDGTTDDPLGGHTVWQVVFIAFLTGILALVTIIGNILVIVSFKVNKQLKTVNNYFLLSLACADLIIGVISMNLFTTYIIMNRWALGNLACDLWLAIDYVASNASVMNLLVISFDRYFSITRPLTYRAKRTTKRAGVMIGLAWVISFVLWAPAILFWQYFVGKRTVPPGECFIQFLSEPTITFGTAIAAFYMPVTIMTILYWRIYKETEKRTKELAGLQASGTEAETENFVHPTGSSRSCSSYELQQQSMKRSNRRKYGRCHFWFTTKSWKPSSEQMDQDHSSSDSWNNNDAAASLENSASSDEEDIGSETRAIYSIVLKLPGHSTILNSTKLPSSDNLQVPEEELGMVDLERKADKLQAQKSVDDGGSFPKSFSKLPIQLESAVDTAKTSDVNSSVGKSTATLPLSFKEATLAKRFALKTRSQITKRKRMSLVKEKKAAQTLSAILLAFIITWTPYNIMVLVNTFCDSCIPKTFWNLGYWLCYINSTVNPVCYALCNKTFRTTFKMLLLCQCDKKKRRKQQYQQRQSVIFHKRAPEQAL", "assay": "Calcium mobilization selectivity assay, CHO K1 cells expressing M3", "assay_type": "cell-based", "conditions": "30 µM compound", "summary_of_the_method": "as §1"}, "[1]": {"test_system": "panel of 68 discrete GPCRs, ion channels, transporters, and enzymes", "assay": "MDS Pharma LeadProfiling Screen radioligand binding panel", "conditions": "10 µM; for VU0152099 with the single exception of GABAA receptors"}, "GABAA receptors": {"test_system": "GABAA receptors", "assay": "MDS Pharma LeadProfiling Screen, flunitrazepam binding", "conditions": "10 µM"}, "panel of 16 GPCRs": {"test_system": "panel of 16 GPCRs", "assay": "Millipore GPCR Profiler functional panel", "assay_type": "cell-based", "summary_of_the_method": "(§2)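 Outsourced functional screening paradigm covering 16 GPCRs, chosen as family A subtypes among the closest relatives of mAChRs. Test compound was assessed for agonist, antagonist and allosteric potentiator activity by its effect on full concentration-response curves of each receptor's agonist.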"}, "human M4": {"molecular_target": "T4, human M4 (Homo sapiens, UniProt P08173)", "T4 sequence (P08173 1-479)": "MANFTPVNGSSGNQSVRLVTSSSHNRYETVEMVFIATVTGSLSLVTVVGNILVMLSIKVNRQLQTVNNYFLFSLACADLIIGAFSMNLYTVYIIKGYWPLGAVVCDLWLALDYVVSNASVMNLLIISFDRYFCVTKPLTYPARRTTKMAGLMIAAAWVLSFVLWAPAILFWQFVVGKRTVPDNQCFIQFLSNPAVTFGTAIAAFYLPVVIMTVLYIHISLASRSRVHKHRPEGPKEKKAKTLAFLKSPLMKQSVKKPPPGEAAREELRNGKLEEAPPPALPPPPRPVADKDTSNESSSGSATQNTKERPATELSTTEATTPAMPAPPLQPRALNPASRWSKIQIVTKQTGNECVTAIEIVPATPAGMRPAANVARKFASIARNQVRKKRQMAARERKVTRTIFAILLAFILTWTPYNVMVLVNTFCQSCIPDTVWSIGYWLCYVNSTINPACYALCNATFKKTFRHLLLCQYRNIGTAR", "assay": "Millipore GPCR Profiler functional screen, human M4", "assay_type": "cell-based", "conditions": "full agonist CRC", "summary_of_the_method": "as §2"}, "serotonin 2B receptor": {"molecular_target": "serotonin 2B receptor (Homo sapiens, UniProt P41595)", "sequence (P41595 whole entry)": "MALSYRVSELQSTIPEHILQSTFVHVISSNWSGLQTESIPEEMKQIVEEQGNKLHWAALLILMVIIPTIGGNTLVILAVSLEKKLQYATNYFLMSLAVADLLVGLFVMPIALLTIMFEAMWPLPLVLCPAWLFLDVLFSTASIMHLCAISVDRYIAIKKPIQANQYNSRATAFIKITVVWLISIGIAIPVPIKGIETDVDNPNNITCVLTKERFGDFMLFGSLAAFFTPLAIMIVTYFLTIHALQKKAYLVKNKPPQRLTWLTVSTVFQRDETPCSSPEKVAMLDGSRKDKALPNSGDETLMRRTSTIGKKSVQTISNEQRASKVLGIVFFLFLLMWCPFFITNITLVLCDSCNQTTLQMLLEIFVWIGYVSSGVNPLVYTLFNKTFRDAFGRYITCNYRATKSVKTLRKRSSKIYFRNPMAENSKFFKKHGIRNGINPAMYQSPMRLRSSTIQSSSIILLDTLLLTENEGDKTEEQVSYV", "assay": "Millipore GPCR Profiler functional screen, serotonin 2B receptor", "assay_type": "cell-based", "conditions": "full agonist CRC", "summary_of_the_method": "as §2"}, "[2]": {"assay": "Brain and plasma exposure pharmacokinetic profiling", "assay_type": "in vivo, rat", "conditions": "male rats, 56.6 mg/kg i.p.; mean ± S.E.M., n = 3", "summary_of_the_method": "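Male Sprague-Dawley rats (225–250 g), fasted overnight. Test compound dissolved at 56.6 mg/ml in 10% Tween 80/water, pH ~7.0 (1 N NaOH), sonicated, and given at 56.6 mg/kg i.p. Brain and trunk plasma taken at 0.5, 1, 2 and 4 h, three rats per time point. Brain homogenized in acetonitrile/methanol and plasma precipitated with acidified acetonitrile, both with internal standard. Analyzed by positive-ESI LC-MS-MS, linear 50 ng/ml–100 µg/ml. AUC0-∞ by trapezoidal method.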"}},
  "note": "Where two headings read alike, the source gives them in different places.",
  "data": [
    {"smiles": "Cc1cc(C)c2c(N)c(C(=O)NCc3ccc4c(c3)OCO4)sc2n1", "note": "[VU0152099, 3-amino-N-(benzo[d][1,3]dioxol-5-ylmethyl)-4,6-dimethylthieno[2,3-b]pyridine carboxamide]", "values": [
      {"measurement": "maximal leftward shift of the ACh CRC", "setting": "rat M4 mAChR; 30 µM compound", "value": 30, "unit": "fold"},
      {"measurement": "response in the absence of an ACh EC20 (agonist activity)", "setting": "rat M4 mAChR; compound alone", "value": "neither VU0152099 nor VU0152100 elicited a response"},
      {"measurement": "Rat M4 Ach -Fold Shift", "setting": "rat M4 mAChR; leftward shift of ACh CRC, average of at least three determinations", "value": 29.7, "unit": "fold"},
      {"measurement": "EC50", "setting": "rat M4 mAChR; read-out: M4 PAM activity EC50", "value": 403, "unit": "nM"},
      {"measurement": "EC50", "setting": "rat M4 mAChR; read-out: Rat M4 EC50, average of at least three determinations", "value": 400, "unit": "nM"},
      {"measurement": "displacement of [3H]NMS", "setting": "rM4 receptor; 0.1 nM [3H]NMS, concentrations up to 30 µM", "value": "neither M4 PAM displaced"},
      {"measurement": "leftward shift in the potency of ACh to displace [3H]NMS", "setting": "rM4 receptor; 10 µM compound", "value": 25, "unit": "fold"},
      {"measurement": "shift in the ACh CRC at M1", "setting": "M1 mAChR", "value": "No shift in the ACh CRC was observed"},
      {"measurement": "shift in the ACh CRC at M3", "setting": "M3 mAChR", "value": "No shift in the ACh CRC was observed"},
      {"measurement": "displacement of binding, all targets tested", "setting": "[1]", "value": "less than 50%"},
      {"measurement": "displacement of flunitrazepam binding", "setting": "GABAA receptors", "value": 51, "unit": "%"},
      {"measurement": "agonist activity, compound alone", "setting": "panel of 16 GPCRs; data not shown", "value": "no agonist activity at any receptor studied"},
      {"measurement": "allosteric potentiator activity at the other GPCR subtypes", "setting": "panel of 16 GPCRs; full agonist CRCs", "value": "had no allosteric potentiator activity at any of the other GPCR subtypes tested"},
      {"measurement": "potentiation of ACh-induced activation of human M4", "setting": "human M4", "value": "induced a robust potentiation of ACh-induced activation of human M4"},
      {"measurement": "antagonist activity at serotonin 2B receptor", "setting": "serotonin 2B receptor", "value": "weak antagonist activity at serotonin 2B receptor"},
      {"measurement": "AUC brain / AUC plasma", "setting": "[2]", "value": "0.39 ± 0.01"},
      {"measurement": "Mean AUC (0-∞) brain", "setting": "[2]", "value": "4751.80 ± 666.17", "unit": "ng·h/g"},
      {"measurement": "Mean AUC(0-∞) plasma", "setting": "[2]", "value": "11928.00 ± 1472.36", "unit": "ng·h/mL"},
      {"measurement": "t1/2 brain", "setting": "[2]", "value": "1.25 ± 0.023", "unit": "h"},
      {"measurement": "t1/2 plasma", "setting": "[2]", "value": "1.66 ± 0.39", "unit": "h"}
    ]}
  ]
}
